Columns and labels:
Assay type in all cases: functional
Staphylococcus aureus [1] = assay: Antibacterial activity against methicillin-resistant Staphylococcus aureus ATCC 43300 assessed as inhibition of bacterial growth after 18 hrs by CLSI protocol based broth microdilution assay
Method in brief: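 Broth microdilution MIC of carbazole alone vs MRSA ATCC 43300, tested up to 200 μM.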

Staphylococcus aureus [2] = assay: Antibacterial activity against methicillin-resistant Staphylococcus aureus COL assessed as inhibition of bacterial growth after 18 hrs in presence of oxacillin by CLSI protocol based broth microdilution assay
Staphylococcus aureus [3] = assay: Antibacterial activity against methicillin-resistant Staphylococcus aureus USA100 assessed as inhibition of bacterial growth after 18 hrs in presence of oxacillin by CLSI protocol based broth microdilution assay
Staphylococcus aureus [4] = assay: Antibacterial activity against methicillin-resistant Staphylococcus aureus USA300 assessed as inhibition of bacterial growth after 18 hrs in presence of oxacillin by CLSI protocol based broth microdilution assay
Staphylococcus aureus [5] = assay: Potentiation of oxacillin induced antibacterial activity against methicillin-resistant Staphylococcus aureus COL assessed as oxacillin MIC at 50 uM after 18 hrs by CLSI protocol based broth microdilution assay
Staphylococcus aureus [6] = assay: Potentiation of oxacillin induced antibacterial activity against methicillin-resistant Staphylococcus aureus USA300 assessed as fold change in oxacillin MIC at 50 uM after 18 hrs by CLSI protocol based broth microdilution assay
Staphylococcus aureus [7] = assay: Potentiation of oxacillin induced antibacterial activity against methicillin-resistant Staphylococcus aureus ATCC 43300 assessed as fold change in oxacillin MIC at 50 uM after 18 hrs by CLSI protocol based broth microdilution assay
Staphylococcus aureus [8] = assay: Potentiation of oxacillin induced antibacterial activity against methicillin-resistant Staphylococcus aureus USA100 assessed as oxacillin MIC at 50 uM after 18 hrs by CLSI protocol based broth microdilution assay
Staphylococcus aureus [9] = assay: Potentiation of oxacillin induced antibacterial activity against methicillin-resistant Staphylococcus aureus COL assessed as fold change in oxacillin MIC at 50 uM after 18 hrs by CLSI protocol based broth microdilution assay
Staphylococcus aureus [10] = assay: Potentiation of oxacillin induced antibacterial activity against methicillin-resistant Staphylococcus aureus USA 100 assessed as fold change in oxacillin MIC at 50 uM after 18 hrs by CLSI protocol based broth microdilution assay
Staphylococcus aureus [11] = assay: Potentiation of oxacillin induced antibacterial activity against methicillin-resistant Staphylococcus aureus ATCC 43300 assessed as oxacillin MIC at 50 uM after 18 hrs by CLSI protocol based broth microdilution assay
Staphylococcus aureus [12] = assay: Potentiation of oxacillin induced antibacterial activity against methicillin-resistant Staphylococcus aureus USA300 assessed as oxacillin MIC at 50 uM after 18 hrs by CLSI protocol based broth microdilution assay

SMILES | MIC (Staphylococcus aureus [1]) | MIC (Staphylococcus aureus [2]) [µg/mL] | MIC (Staphylococcus aureus [3]) [µg/mL] | MIC (Staphylococcus aureus [4]) [µg/mL] | MIC (Staphylococcus aureus [5]) [µg/mL] | fold change (FC) (Staphylococcus aureus [6]) | fold change (FC) (Staphylococcus aureus [7]) | MIC (Staphylococcus aureus [8]) [µg/mL] | fold change (FC) (Staphylococcus aureus [9]) | fold change (FC) (Staphylococcus aureus [10]) | MIC (Staphylococcus aureus [11]) [µg/mL] | MIC (Staphylococcus aureus [12]) [µg/mL]
CC1(C)S[C@@H]2[C@H](NC(=O)[C@H](N)c3ccccc3)C(=O)N2[C@H]1C(=O)O [AMPICILLIN] | 32 µg/mL | 32 | 32 | 8 |  |  |  |  |  |  |  | 
CO[C@@]1(NC(=O)Cc2cccs2)C(=O)N2C(C(=O)O)=C(COC(N)=O)CS[C@@H]21 [CEFOXITIN] | 64 µg/mL | 256 | 256 | 32 |  |  |  |  |  |  |  | 
Brc1ccc2c(c1)[nH]c1cc(Br)ccc12 | > 200 µM |  |  |  | 256 | 4 | 4 | 64 | 2 | 4 | 8 | 8
Brc1ccc2[nH]c3ccccc3c2c1 | > 200 µM |  |  |  | 512 | 1 | 1 | 128 | 1 | 2 | 32 | 32
Clc1ccc2c(c1)[nH]c1ccccc12 | > 200 µM |  |  |  | 512 | 1 | 2 | 128 | 2 | 2 | 16 | 16
Fc1ccc2[nH]c3ccccc3c2c1 | > 200 µM |  |  |  | 512 | 1 | 2 | 128 | 1 | 2 | 16 | 32
COc1ccc2[nH]c3ccc(OC)cc3c2c1 | > 200 µM |  |  |  | 512 | >1 | 0.5 | 256 | 1 | 1 | 64 | 64
c1ccc2c(c1)[nH]c1ccccc12 [CARBAZOLE] | > 200 µM |  |  |  | 512 | 1 | 1 | 256 | 1 | 1 | 32 | 32
Nc1ccc2[nH]c3ccc(N)cc3c2c1 | > 200 µM |  |  |  | 512 | 1 | 1 | 256 | 1 | 1 | 32 | 16

From ChEMBL document CHEMBL5046302, “Identification and Evaluation of Brominated Carbazoles as a Novel Antibiotic Adjuvant Scaffold in MRSA” (2022)
